Experiments:
[1] = target: ALK tyrosine kinase receptor (Homo sapiens) (UniProt Q9UM73); experiment: Inhibition of human recombinant ALK at 40 nM in presence of ATP by radiometric assay relative to control
In short: (§1)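 Panel of 327 recombinant human kinases in radiometric activity assays, each screened in duplicate at a single inhibitor concentration; percent activity remaining relative to vehicle control, percent inhibition taken as 100 minus activity remaining.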

[2] = target: Ephrin type-A receptor 5 (Homo sapiens) (UniProt P54756); experiment: Inhibition of human recombinant EphA5 at 40 nM in presence of ATP by radiometric assay relative to control
[3] = target: Vascular endothelial growth factor receptor 1 (Homo sapiens) (UniProt P17948); experiment: Inhibition of human recombinant FLT1 at 40 nM in presence of ATP by radiometric assay relative to control
[4] = target: Calcium/calmodulin-dependent protein kinase type 1 (Homo sapiens) (UniProt Q14012); experiment: Inhibition of human recombinant CaMK1a at 40 nM related to control ULK1
[5] = target: Epidermal growth factor receptor (Homo sapiens) (UniProt P00533); experiment: Inhibition of human recombinant EGFR at 40 nM related to control ULK1
[6] = target: Activin receptor type-1-like (Homo sapiens) (UniProt P37023); experiment: Inhibition of human recombinant ALK1 at 500 nM in presence of ATP by radiometric assay relative to control
In short: (§2)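 Panel of 327 recombinant human kinases, each assayed in vitro by radiometric activity assay in duplicate at a single inhibitor concentration per compound, chosen with reference to its ULK1 inhibition. Activity remaining was expressed as percent of vehicle control, and percent inhibition was calculated as 100 minus percent activity remaining.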

[7] = target: T1, Inhibitor of nuclear factor kappa-B kinase subunit beta (Homo sapiens) (UniProt O14920); experiment: Inhibition of human recombinant IKKb at 500 nM in presence of ATP by radiometric assay relative to control
T1 sequence (whole entry): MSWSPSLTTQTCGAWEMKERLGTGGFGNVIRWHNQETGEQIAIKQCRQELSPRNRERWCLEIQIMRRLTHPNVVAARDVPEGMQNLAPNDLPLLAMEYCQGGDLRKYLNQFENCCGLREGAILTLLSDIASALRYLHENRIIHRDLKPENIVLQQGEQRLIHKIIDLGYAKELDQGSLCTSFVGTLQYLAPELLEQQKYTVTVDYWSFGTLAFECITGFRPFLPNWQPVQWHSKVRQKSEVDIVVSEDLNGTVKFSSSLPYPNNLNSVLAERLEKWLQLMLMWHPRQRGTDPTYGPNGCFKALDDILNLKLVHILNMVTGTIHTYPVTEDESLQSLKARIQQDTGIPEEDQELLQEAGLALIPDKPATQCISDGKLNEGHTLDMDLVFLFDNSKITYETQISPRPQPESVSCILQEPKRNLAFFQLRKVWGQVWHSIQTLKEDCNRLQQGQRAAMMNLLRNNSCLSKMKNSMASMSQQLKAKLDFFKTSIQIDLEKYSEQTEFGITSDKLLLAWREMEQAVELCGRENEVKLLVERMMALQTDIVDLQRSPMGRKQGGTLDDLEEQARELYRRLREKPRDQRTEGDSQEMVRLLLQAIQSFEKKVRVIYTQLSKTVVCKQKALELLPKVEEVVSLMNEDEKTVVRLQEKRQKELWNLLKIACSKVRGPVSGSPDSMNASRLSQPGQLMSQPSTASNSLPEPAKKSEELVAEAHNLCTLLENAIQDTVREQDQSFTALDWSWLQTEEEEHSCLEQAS

[8] = target: Homeodomain-interacting protein kinase 2 (Homo sapiens) (UniProt Q9H2X6); experiment: Inhibition of human recombinant HIPK2 at 500 nM related to control ULK1
[9] = target: T2, Dual specificity protein kinase TTK (Homo sapiens) (UniProt P33981); experiment: Inhibition of human recombinant TTK at 500 nM related to control ULK1
T2 sequence (whole entry): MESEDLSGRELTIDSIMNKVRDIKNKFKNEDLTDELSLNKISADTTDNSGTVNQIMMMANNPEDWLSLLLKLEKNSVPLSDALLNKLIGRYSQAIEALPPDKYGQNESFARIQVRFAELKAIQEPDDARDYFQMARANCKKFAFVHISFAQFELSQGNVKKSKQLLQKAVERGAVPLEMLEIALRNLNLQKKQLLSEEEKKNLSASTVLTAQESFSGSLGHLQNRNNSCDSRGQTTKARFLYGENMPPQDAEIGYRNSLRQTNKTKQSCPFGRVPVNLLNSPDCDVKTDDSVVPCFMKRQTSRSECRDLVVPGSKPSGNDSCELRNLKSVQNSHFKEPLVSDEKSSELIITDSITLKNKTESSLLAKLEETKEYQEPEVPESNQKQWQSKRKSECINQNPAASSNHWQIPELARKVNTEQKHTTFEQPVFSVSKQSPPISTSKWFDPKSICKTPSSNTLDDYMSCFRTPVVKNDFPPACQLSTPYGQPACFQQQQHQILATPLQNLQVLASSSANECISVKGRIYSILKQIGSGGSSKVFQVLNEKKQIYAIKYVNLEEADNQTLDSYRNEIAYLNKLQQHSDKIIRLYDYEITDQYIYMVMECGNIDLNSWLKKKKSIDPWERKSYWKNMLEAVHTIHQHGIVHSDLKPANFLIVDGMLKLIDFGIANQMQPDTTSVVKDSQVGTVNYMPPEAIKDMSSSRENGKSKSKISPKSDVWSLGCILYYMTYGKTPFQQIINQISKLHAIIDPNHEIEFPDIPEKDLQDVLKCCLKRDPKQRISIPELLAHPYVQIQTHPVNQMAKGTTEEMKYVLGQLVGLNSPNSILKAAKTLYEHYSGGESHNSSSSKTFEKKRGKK

[10] = target: Tyrosine-protein kinase ABL2 (Homo sapiens) (UniProt P42684); experiment: Inhibition of human recombinant ABL2 at 15 nM in presence of ATP by radiometric assay relative to control; in short: as §1
[11] = target: Protein kinase C eta type (Homo sapiens) (UniProt P24723); experiment: Inhibition of human recombinant PKCH at 15 nM in presence of ATP by radiometric assay relative to control
[12] = target: 5'-AMP-activated protein kinase catalytic subunit alpha-1 (Homo sapiens) (UniProt Q13131); experiment: Inhibition of human recombinant AMPKa1 at 15 nM related to control ULK1; in short: as §2

Homeodomain-interacting protein kinase 2 (Homo sapiens), sequence (Q9H2X6 whole entry, looked up): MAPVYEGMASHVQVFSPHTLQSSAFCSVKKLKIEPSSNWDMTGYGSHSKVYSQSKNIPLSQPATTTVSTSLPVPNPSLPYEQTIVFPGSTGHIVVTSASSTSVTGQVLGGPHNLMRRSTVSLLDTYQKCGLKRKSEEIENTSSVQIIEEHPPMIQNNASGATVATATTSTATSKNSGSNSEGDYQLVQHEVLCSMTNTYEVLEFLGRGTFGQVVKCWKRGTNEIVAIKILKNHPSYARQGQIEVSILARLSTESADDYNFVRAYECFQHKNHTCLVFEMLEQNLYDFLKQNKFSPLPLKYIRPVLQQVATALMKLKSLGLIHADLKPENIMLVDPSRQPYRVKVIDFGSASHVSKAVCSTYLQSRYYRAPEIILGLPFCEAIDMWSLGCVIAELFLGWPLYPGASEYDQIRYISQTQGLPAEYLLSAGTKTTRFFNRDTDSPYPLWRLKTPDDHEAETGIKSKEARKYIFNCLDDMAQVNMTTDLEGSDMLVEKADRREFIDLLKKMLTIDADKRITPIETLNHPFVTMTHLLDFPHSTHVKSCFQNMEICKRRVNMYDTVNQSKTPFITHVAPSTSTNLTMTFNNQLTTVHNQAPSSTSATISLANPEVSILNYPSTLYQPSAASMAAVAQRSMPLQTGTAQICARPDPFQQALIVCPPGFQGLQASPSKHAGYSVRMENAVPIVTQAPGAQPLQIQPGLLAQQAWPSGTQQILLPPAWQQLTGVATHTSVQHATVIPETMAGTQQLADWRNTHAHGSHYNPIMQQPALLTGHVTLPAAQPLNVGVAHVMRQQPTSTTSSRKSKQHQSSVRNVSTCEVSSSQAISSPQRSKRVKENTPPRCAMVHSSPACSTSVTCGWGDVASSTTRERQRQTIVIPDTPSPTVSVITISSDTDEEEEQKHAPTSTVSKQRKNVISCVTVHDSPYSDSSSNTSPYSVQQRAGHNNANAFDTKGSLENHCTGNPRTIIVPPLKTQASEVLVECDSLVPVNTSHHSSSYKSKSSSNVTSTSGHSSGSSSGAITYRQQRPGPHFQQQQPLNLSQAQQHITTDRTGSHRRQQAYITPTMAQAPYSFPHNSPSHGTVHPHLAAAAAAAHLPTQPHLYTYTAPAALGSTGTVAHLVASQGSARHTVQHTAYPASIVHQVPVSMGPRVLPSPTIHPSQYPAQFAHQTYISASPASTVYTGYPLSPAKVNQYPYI
Ephrin type-A receptor 5 (Homo sapiens), sequence (P54756 whole entry): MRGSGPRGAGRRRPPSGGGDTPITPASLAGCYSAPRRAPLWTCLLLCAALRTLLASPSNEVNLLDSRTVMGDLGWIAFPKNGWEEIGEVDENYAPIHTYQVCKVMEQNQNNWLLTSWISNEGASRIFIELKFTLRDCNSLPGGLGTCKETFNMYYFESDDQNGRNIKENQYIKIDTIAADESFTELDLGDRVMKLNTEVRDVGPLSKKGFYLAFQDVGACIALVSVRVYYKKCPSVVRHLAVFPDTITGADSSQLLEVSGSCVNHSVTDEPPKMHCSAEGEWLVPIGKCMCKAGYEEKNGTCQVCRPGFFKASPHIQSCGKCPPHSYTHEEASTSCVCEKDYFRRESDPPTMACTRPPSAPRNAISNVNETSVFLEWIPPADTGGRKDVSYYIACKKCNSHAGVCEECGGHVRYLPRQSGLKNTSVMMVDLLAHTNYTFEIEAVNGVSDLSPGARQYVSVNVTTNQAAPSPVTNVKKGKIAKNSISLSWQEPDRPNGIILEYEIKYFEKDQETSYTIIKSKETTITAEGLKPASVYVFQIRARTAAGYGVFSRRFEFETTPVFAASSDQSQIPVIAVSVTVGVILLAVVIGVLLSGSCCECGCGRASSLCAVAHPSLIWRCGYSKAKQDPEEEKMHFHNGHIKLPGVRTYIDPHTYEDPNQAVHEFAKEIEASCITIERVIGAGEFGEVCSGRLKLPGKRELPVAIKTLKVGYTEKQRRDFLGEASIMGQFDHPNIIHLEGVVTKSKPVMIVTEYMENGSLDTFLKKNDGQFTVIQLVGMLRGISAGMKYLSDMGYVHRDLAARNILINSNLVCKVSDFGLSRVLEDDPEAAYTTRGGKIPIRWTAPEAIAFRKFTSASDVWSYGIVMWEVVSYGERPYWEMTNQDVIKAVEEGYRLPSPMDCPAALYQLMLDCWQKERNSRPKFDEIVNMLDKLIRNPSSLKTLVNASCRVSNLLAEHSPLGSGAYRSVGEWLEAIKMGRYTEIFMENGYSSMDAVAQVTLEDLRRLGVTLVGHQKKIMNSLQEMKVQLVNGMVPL
Protein kinase C eta type (Homo sapiens), sequence (P24723 whole entry): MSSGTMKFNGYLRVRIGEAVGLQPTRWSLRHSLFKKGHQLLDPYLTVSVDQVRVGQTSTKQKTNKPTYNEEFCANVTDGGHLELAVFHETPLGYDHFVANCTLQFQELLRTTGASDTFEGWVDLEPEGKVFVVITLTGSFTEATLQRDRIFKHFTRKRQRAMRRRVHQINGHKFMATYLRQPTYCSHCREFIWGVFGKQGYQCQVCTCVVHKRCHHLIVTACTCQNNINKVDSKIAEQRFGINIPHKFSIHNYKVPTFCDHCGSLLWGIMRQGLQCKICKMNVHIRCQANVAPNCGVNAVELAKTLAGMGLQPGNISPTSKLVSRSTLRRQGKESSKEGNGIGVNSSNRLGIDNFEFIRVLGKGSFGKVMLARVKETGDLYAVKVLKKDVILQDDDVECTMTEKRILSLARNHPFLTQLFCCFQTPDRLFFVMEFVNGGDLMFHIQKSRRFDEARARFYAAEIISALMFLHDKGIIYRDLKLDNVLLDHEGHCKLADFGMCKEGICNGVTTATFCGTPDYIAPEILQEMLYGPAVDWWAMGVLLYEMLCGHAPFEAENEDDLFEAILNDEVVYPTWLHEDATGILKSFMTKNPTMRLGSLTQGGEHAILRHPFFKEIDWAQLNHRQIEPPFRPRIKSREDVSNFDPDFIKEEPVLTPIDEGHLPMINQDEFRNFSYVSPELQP
Tyrosine-protein kinase ABL2 (Homo sapiens), sequence (P42684 whole entry): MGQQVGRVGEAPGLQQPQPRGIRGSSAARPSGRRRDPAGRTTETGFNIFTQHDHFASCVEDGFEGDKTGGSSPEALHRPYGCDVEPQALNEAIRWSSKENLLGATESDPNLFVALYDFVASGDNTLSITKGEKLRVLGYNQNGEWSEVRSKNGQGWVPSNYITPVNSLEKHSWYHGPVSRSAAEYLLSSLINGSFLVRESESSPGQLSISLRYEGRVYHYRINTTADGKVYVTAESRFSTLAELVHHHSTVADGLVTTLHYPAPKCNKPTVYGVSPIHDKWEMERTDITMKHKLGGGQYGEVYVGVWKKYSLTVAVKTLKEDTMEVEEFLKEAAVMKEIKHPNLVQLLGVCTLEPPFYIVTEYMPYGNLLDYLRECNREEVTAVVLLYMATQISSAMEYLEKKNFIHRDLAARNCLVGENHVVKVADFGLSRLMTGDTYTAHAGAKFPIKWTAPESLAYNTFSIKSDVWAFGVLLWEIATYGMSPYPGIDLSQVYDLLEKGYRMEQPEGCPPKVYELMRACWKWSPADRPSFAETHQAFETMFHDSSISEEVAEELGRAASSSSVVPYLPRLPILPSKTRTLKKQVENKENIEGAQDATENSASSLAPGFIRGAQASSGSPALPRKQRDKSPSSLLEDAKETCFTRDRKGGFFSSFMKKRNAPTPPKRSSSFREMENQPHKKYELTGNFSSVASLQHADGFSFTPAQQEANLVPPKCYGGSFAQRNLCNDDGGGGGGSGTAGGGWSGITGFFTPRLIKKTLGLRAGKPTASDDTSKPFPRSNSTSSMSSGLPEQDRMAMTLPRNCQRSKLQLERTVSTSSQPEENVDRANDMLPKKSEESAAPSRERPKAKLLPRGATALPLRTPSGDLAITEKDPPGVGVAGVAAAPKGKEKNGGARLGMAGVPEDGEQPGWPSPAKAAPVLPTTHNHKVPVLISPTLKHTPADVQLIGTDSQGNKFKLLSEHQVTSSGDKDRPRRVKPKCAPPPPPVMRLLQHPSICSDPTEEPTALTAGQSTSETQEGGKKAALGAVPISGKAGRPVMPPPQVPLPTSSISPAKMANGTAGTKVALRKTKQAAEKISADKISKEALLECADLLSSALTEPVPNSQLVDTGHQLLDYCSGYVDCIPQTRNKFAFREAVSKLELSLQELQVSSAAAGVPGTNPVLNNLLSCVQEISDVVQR
Calcium/calmodulin-dependent protein kinase type 1 (Homo sapiens), sequence (Q14012 whole entry, looked up): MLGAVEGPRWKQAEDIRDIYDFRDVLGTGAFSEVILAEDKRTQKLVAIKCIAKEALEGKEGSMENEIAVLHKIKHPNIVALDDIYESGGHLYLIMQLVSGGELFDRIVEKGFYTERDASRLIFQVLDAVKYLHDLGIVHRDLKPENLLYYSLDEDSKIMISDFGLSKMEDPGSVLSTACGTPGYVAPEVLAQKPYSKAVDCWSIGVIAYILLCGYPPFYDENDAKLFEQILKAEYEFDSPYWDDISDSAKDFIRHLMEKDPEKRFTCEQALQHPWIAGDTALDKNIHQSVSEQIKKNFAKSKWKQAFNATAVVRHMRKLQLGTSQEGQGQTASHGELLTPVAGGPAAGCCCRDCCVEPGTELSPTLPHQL
Activin receptor type-1-like (Homo sapiens), sequence (P37023 whole entry): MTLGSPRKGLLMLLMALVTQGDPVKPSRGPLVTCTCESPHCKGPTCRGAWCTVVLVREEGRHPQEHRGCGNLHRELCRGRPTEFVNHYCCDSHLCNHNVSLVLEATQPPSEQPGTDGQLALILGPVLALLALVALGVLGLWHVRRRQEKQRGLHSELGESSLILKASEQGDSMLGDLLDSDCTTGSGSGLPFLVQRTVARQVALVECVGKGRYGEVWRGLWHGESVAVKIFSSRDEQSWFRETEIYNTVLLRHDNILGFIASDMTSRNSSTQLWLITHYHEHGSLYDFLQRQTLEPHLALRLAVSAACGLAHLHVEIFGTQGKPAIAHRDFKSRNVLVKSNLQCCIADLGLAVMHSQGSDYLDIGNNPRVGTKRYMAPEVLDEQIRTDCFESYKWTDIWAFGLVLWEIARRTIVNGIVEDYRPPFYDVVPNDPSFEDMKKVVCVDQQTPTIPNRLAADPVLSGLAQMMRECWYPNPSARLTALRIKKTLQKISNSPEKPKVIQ

With O=C(N[C@@H](C1CC1)C(F)(F)F)c1cc(-c2cnn3cc(-c4ccc(F)cc4)cnc23)cs1 the inhibition [1] was 0%, the inhibition [2] was 0% and the inhibition [3] was 18%. For the same compound, the fold change (FC) [4] was 0 and the fold change (FC) [5] was 0.
CNC(=O)c1ccccc1Oc1nc(Nc2cc(OC)c(OC)c(OC)c2)ncc1Br gave an inhibition [6] of 0%, an inhibition [7] of 2% and a fold change (FC) [8] of 0. It also gave a fold change (FC) [9] of 0.15.
In the case of CC(C)[C@H](NC(=O)c1cc(-c2cnn3cc(-c4ccc(OCCN5CCCCC5)cc4)cnc23)cs1)C(F)(F)F, the inhibition [10] is reported as 42%, the inhibition [11] is reported as 0% and the fold change (FC) [12] is reported as 0.66.
